This is an account of results in publication PMC8015125 (ACS Omega, 2021).

For one test, the system named is BPH1 cell line. As to the kind of experiment: MTT assay on BPH1. It is filed as cell-based, human. As to conditions: read-out: IC50 BPH1, 24 h treatment. The method in brief:
(§1)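 Cells were grown in RPMI or DMEM with 10% FBS, penicillin and streptomycin at 37 °C under 5% CO2. They were seeded at 1 × 10^4 cells/well and exposed 24 h later for 24 h to the test compound at different concentrations (complexes 0–100 μM). After two PBS washes, 0.5 mg mL–1 MTT was added for 3–4 h at 37 °C. Formazan was dissolved in extraction buffer and OD read at 570 nm. % survival was taken relative to untreated cells (100%) to give IC50. Ratios were BPH1/PC3 and WI-38/A549 IC50.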
(Tetrazolium dyes change colour on reduction, which living cells bring about.)

Test [1] relates to WI-38 lung fibroblast cells. In words: MTT assay on WI-38. The test is classed as cell-based. The settings on record: read-out: IC50 WI-38, 24 h treatment. The method in brief: as §1
For a further test, the system named is A549 cell line. In words: MTT assay on A549. It is filed as cell-based. The settings on record: read-out: IC50 A549, 24 h treatment. In outline:
as §1

In another test the test system is PC3 cell line. As to the kind of experiment: MTT assay on PC3. The settings on record: 24 h treatment. It is filed as cell-based, human. The method in brief: as §1

By IC50 is commonly meant the concentration at which inhibition is half-maximal. Regarding `N.N.[Cl][Pt][Cl]` [cisplatin, reference compound], the IC50 in the test with BPH1 cell line amounted to 8 ± 1.03 µM; in test [1], 66.5 ± 2.12 µM; with A549 cell line it was 60.1 ± 2.43 µM; with PC3 cell line (read-out: IC50 PC3, MTT) it was 5.4 ± 1.93 µM. Also, the “R1 = IC50 ratio of BPH1 cells to PC3 cells” value in the test on PC3 cell line amounted to 1.4.
